This is an account of results in article PMC6626684 (Biochemical and biophysical research communications, 2019).

The target of assay [1] is WT mTRPV1 (Mus musculus, UniProt Q704Y3). Description: Live-cell calcium fluorescence imaging. It is filed as cell-based.
The target in assay [2] is mTRPV1 E571A (Mus musculus, UniProt Q704Y3, E571A). Description: Live-cell calcium fluorescence imaging. It is filed as cell-based.
For assay [3], the target named is TRPV1 E571A (Mus musculus, UniProt Q704Y3, E571A). Description: Single-channel inside-out patch-clamp recording, E571A mutant. It is filed as cell-based. As to conditions: for Hill slope factor: electrophysiology, E571A. Background: In patch-clamp work, channel activity is measured electrically.
Sequence of TRPV1 E571A (Q704Y3 whole entry E571A): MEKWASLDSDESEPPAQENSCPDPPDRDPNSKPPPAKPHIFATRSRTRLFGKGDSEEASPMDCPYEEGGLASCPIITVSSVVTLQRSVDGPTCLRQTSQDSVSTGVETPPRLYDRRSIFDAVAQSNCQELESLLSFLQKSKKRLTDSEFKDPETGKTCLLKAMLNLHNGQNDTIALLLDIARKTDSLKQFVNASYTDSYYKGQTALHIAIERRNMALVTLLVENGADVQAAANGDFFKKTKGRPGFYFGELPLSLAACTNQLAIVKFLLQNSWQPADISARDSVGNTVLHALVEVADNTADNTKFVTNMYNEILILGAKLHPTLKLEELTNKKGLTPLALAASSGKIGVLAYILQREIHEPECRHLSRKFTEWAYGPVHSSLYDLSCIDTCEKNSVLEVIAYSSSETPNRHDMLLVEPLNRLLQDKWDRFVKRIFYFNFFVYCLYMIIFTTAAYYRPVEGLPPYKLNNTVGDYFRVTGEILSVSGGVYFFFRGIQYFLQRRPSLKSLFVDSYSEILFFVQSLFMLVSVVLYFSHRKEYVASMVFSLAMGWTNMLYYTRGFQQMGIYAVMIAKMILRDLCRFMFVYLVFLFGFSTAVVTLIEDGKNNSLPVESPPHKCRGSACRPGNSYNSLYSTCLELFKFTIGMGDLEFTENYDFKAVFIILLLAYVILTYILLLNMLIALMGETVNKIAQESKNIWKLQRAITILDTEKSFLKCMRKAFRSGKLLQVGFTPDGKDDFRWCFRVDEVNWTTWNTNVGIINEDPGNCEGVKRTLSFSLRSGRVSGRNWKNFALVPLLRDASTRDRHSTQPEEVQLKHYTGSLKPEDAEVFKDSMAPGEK
Assay [4] deals with T1, WT TRPV1 (Mus musculus, UniProt Q704Y3). As to conditions: mTRPV1; cited from earlier work.
T1 sequence (Q704Y3 whole entry): as the sequence (Q704Y3 whole entry E571A) above, with A571E counted along it
The conditions of assay [5]: psychophysical tests; cited from earlier work.
In assay [6] the target is TRPV1 T551V (Mus musculus, UniProt Q704Y3, T551V). Description: Single-channel inside-out patch-clamp recording, T551V mutant. It is filed as cell-based. As to conditions: for Hill slope factor: electrophysiology; for Hill slope factor / open probability: T551V.
Sequence of TRPV1 T551V (Q704Y3 whole entry T551V): as the sequence (Q704Y3 whole entry E571A) above, with T551V, A571E counted along it
For assay [7], the target named is T1, WT TRPV1. Description: Single-channel inside-out patch-clamp recording, WT channel. It is filed as cell-based. As to conditions: for Hill slope factor: electrophysiology.
Assay [8] addresses mTRPV1 T551V (Mus musculus, UniProt Q704Y3, T551V). Description: Live-cell calcium fluorescence imaging. As to conditions: for Hill slope factor: calcium imaging, T551V. The format is cell-based.
Assay [9] deals with T2, TRPV1 T671S (Mus musculus, UniProt Q704Y3, T671S). To be noted: capsaicin stimulation; cited from earlier work.
T2 sequence (Q704Y3 whole entry T671S): as the sequence (Q704Y3 whole entry E571A) above, with A571E, T671S counted along it
The target in assay [10] is TRPV1 T671V (Mus musculus, UniProt Q704Y3, T671V). Description: Single-channel inside-out patch-clamp recording, T671V mutant. It is filed as cell-based.
Sequence of TRPV1 T671V (Q704Y3 whole entry T671V): as the sequence (Q704Y3 whole entry E571A) above, with A571E, T671V counted along it
The subject of assay [11] is non-transfected HEK293 cells. Description: Calcium imaging control in non-transfected cells. It is filed as cell-based.
Assay [12] has as its target T2, TRPV1 T671S. Description: Single-channel inside-out patch-clamp recording, T671S mutant. It is filed as cell-based. As to conditions: most piperine concentrations tested. The gist of the method: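 HEK293 cells transiently transfected (Lipofectamine 2000) with eYFP-fused mouse TRPV1 mutant, used 1–2 days later. Inside-out patches held at 0 mV for 50 ms, stepped to +80 mV for 1 s. Symmetrical 130 mM NaCl, 0.2 mM EDTA, 3 mM HEPES pH 7.2, no Ca2+, 25°C. Filtered at 2.25 kHz, sampled at 10 kHz. Po from Gaussian fits to all-point histograms; patches with >2 channels discarded. Repeated-measures two-way ANOVA.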

Sequence of WT mTRPV1 (Q704Y3 whole entry): as the sequence (Q704Y3 whole entry E571A) above, with A571E counted along it
Sequence of mTRPV1 E571A (Q704Y3 whole entry E571A): as the sequence (Q704Y3 whole entry E571A) above
Sequence of mTRPV1 T551V (Q704Y3 whole entry T551V): as the sequence (Q704Y3 whole entry E571A) above, with T551V, A571E counted along it

With `Oc1cc2c(cc1O)CN(C(=S)NCCc1ccc(Cl)cc1)CCC2` [CZP, capsazepine], in assay [1] (10 μM CZP with 10 μM piperine, calcium imaging), the “inhibition of fluorescence intensity increase induced by 10 μM piperine” value is recorded as “almost completely inhibited”.
For orientation: EC50 means the midpoint of the concentration-response curve. With `COc1cc(CNC(=O)CCCC/C=C/C(C)C)ccc1O` [capsaicin], the EC50 in assay [2] turned out to be 1 ± 0.04 µM; in [3] it was 1.3 ± 0.03 µM; in [6] it was 1.4 ± 0.03 µM; in assay [1], 0.1 ± 0.002 µM; in [8] it was 1 ± 0.02 µM. The Hill slope factor in assay [2] (calcium imaging, E571A) came out at 3.0; in assay [3], 3.0; in [6] it was 3.3; in assay [1] (calcium imaging, WT), 1.9; in assay [7] (WT), 1.9; in [8] it was 3.3. In addition, the maximum open probability result in [4] is “above 90%”. Further, the relative pungency-taste threshold in assay [5] is 0.6 µM. The “channel activity of T671S when stimulated” value in assay [9] was “wildtype-like activities”. Further, in [10] (capsaicin (10 μM)), the “currents from the same patches” value is “robust currents”.
As to `O=C(/C=C/C=C/c1ccc2c(c1)OCO2)N1CCCCC1` [piperine, Piperine], the EC50 worked out at 3.5 ± 0.5 µM in [2]; 277 ± 36.5 µM in [3]; 93.5 ± 15.1 µM in assay [6]; 3.3 ± 0.7 µM in [1]; 252 ± 38.1 µM in assay [7]; 5.1 ± 0.7 µM in assay [8]. Moreover, the “fluorescence signal at 30 μM” value is “decreased substantially” in assay [2] (30 μM piperine, E571A expressing cells) and “decreased substantially” in [8] (30 μM piperine, T551V expressing cells). Also, the Hill slope factor in [2] (calcium imaging, E571A) was 2.2; in assay [3], 0.7; in [6], 0.9; in assay [1] (calcium imaging, WT) it was 2.2; in assay [7] (WT) it was 2.2; in assay [8], 1.3. Further, the efficacy in assay [2] (calcium imaging, E571A, normalized to 10 μM capsaicin response) was determined as 77.1 ± 7.3%; in [1] (calcium imaging, WT, normalized to 10 μM capsaicin response), 82.7 ± 5.7%. Also, in [3] (read-out: maximum activation open probability (estimated)), the Emax is 22%. Also, the “perceived pungency level, times lower than capsaicin” value in assay [5] is 10-to-100 times. Also, in assay [5], the relative pungency-taste threshold is 10.5 µM. Besides, the figures for the open probability in [6] (10 μM piperine) and in assay [6] (30 μM piperine) were 12.3 ± 2.2% and 25.8 ± 5.1%, respectively. The “fluorescence intensity of the cells at 30 μM” value in assay [1] (30 μM piperine, WT, consistent with channel desensitization) is reported as “decreased”. Further, the “open probability (Po)” value in [7] (30 μM piperine, WT) amounted to 10%. In addition, the “maximal Po predicted by extrapolation” value in assay [7] (WT, extrapolation of Hill fit) is recorded as “about 36%”. The “non-specific effects in untransfected cells” value in assay [11] was “no detectable non-specific effects”. Further, the channel activity result in assay [10] (30 μM piperine) is on record as “no channel activity”. In addition, the “open probability compared with wildtype channels” value in [12] is reported as “significantly lower”.
